# Test results taken from ChEMBL document CHEMBL4699636, “Novel 2,7-Diazaspiro[4,4]nonane Derivatives to Inhibit Mouse and Human Osteoclast Activities and Prevent Bone Loss in Ovariectomized Mice without Affecting Bone Formation” (J Med Chem, 2020).
# Calls of active or inactive are those of the source. No cut-off for these calls is given here.
# Assays:
# [1] = target: T1, Dedicator of cytokinesis protein 5 (Homo sapiens, UniProt Q9H7D0); assay: Inhibition of C-terminal 6-histidine tagged human DOCK5 (1212 to 1642 residues) expressed in Escherichia coli assessed as reduction in nucleotide exchange efficiency at 20 to 60 uM by N-methylanthraniloyl-GDP fluorescence based nucleotide exchange assay; conditions: dose microM 20-60
# Summary of the method: (§1)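 Mant-GDP-loaded His-tagged human RAC1 at 2.0 µM with 100 nM DOCK5 (residues 1212-1642) or TRIOGEF1 (R1232-T1550), both E. coli-expressed. Buffer: 50 mM Tris pH 8, 300 mM NaCl, 2 mM MgCl2, 1 mM DTT, 1% DMSO, 25 °C. Reaction started with 100 µM GTP. Fluorescence decay read at ex 360/em 440 nm, kobs by single-exponential fit, compound at 0, 20 or 60 µM, duplicates, as % of activity.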
# [2] = test system: Osteoclast; assay: Inhibition of resorption activity of mouse peripheral blood cell-derived osteoclasts at 5-10 uM incubated for 48 hrs by Kossa-staining based assay; assay type: functional, tissue-based; conditions: dose microM 5-10, time 48.0 hrs, in the assay text read “bone marrow-derived” for “peripheral blood cell-derived”
# Summary of the method: (§2)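 Osteoclasts from C57BL/6J mouse bone marrow, M-CSF then M-CSF 30 ng/mL plus RANKL 100 ng/mL. Day-3 cells reseeded on calcium phosphate-coated wells, compound added next day in 0.5% DMSO for 48 h, 8 wells per condition. 4 wells TRAP-stained for osteoclast counts, 4 von Kossa-stained for resorbed area. Activity expressed as resorption normalized to osteoclast number.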
# [3] = Toxicity in mouse peripheral blood cell-derived osteoclasts assessed as reduction in osteoclasts number at 5-10 uM incubated for 48 hrs by TRAP-staining based assay; assay type: tissue-based; conditions: osteoclast, in the assay text read “bone marrow-derived” for “peripheral blood cell-derived”
# Summary of the method: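 Osteoclasts were derived from bone marrow of 4–8-week-old C57BL/6J mice, first with M-CSF 100 ng/mL for 48 h, then with M-CSF 30 ng/mL plus RANKL 100 ng/mL. At day 3 of differentiation they were detached with Accutase and seeded on calcium phosphate-coated wells. Next day, compound was added in 0.5% DMSO (8 wells/condition) for 48 h. Four wells were TRAP-stained (pH 5, tartrate, 1.5 h, 37 °C) and osteoclasts counted from images.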
# [4] = target: Triple functional domain protein (Homo sapiens) (UniProt O75962); assay: Inhibition of C-terminal 6-histidine tagged human TRIOGEF1 (R1232 to T1550 residues) expressed in Escherichia coli assessed as reduction in nucleotide exchange efficiency at 20 to 60 uM by N-methylanthraniloyl-GDP fluorescence based nucleotide exchange assay; conditions: dose microM 20-60; summary of the method: as §1
# [5] = test system: Osteoclast (Homo sapiens); assay: Toxicity in human peripheral blood cell-derived osteoclasts assessed as reduction in osteoclasts number at 20 uM incubated for 48 hrs by TRAP-staining based assay
# [6] = test system: Osteoclast (Homo sapiens); assay: Inhibition of resorption activity of human peripheral blood cell-derived osteoclasts at 1-20 uM incubated for 48 hrs by Kossa-staining based assay; conditions: dose microM 1-20, time 48.0 hrs
# [7] = Toxicity in C57BL6/J mouse model of OVX-induced bone loss assessed as effect on bone formation by measuring osteoblast surface per trabecular bone surface level in femoral metaphysis at 100 ug/kg, sc QD for 4 weeks by histomorphometry (5.03 +/ 2.92 %); assay type: organism-based; conditions: in vivo, 0.1 mg/kg, 672 h, dose 100 µg/kg
# [8] = test system: Mus musculus; assay: Antiosteoporotic activity in C57BL6/J mouse model of OVX-induced bone loss assessed as trabecular bone volume per tissue volume level in femoral metaphysis at 100 ug/kg, sc QD for 4 weeks by histomorphometry (11.67 +/- 2.37%); assay type: functional; conditions: dose 100 µg/kg
# [9] = test system: Mus musculus; assay: Antiosteoporotic activity in C57BL6/J mouse model of OVX-induced bone loss assessed as trabecular bone volume per tissue volume level in tibial metaphysis at 100 ug/kg, sc QD for 4 weeks by microCT analysis (17.49 +/- 2.91 %); assay type: functional; conditions: dose 100 µg/kg
# [10] = test system: Mus musculus; assay: Antiosteoporotic activity in C57BL6/J mouse model of OVX-induced bone loss assessed as trabecular thickness level in femoral metaphysis at 100 ug/kg, sc QD for 4 weeks by histomorphometry (39.96 +/- 5.42 um); assay type: functional; conditions: dose 100 µg/kg
# [11] = test system: Mus musculus; assay: Antiosteoporotic activity in C57BL6/J mouse model of OVX-induced bone loss assessed as cortical thickness level in tibial diaphysis at 100 ug/kg, sc QD for 4 weeks by microCT analysis (179.27 +/- 7.57 um); assay type: functional; conditions: dose 100 µg/kg
# [12] = test system: Mus musculus; assay: Antiosteoporotic activity in C57BL6/J mouse model of OVX-induced bone loss assessed as trabecular separation level in femoral metaphysis at 100 ug/kg, sc QD for 4 weeks by histomorphometry (319.80 +/- 106.52 um); assay type: functional; conditions: dose 100 µg/kg
# [13] = Toxicity in C57BL6/J mouse model of OVX-induced bone loss assessed as effect on bone formation by measuring osteocalcin level at 100 ug/kg, sc QD for 4 weeks […]; assay type: organism-based; conditions: in vivo, 0.1 mg/kg, 672 h, dose 100 µg/kg
# [14] = test system: Mus musculus; assay: Antiosteoporotic activity in C57BL6/J mouse model of OVX-induced bone loss assessed as structure model index level in tibial metaphysis at 100 ug/kg, sc QD for 4 weeks by microCT analysis (1.92 +/- 0.19); assay type: functional; conditions: dose 100 µg/kg
# [15] = Toxicity in C57BL6/J mouse model of OVX-induced bone loss assessed as effect on bone formation by measuring number of osteoblasts per bone surface level in femoral metaphysis at 100 ug/kg, sc QD for 4 weeks by histomorphometry (4.55 +/ 2.53 /mm); assay type: organism-based; conditions: in vivo, 0.1 mg/kg, 672 h, dose 100 µg/kg
# [16] = Toxicity in C57BL6/J mouse model of OVX-induced bone loss assessed as effect on bone formation by measuring mineralizing mineral apposition rate level in femoral metaphysis at 100 ug/kg, sc QD for 4 weeks by histomorphometry (1.62 +/ 0.21 um/d (lcm)); assay type: organism-based; conditions: in vivo, 0.1 mg/kg, 672 h, dose 100 µg/kg
# [17] = test system: Mus musculus; assay: Antiosteoporotic activity in C57BL6/J mouse model of OVX-induced bone loss assessed as serum CTX-1 level […] at 100 ug/kg, sc QD for 4 weeks (165.38 +/- 54.93 %); assay type: functional; conditions: dose 100 µg/kg
# [18] = test system: Mus musculus; assay: Antiosteoporotic activity in C57BL6/J mouse model of OVX-induced bone loss assessed as trabecular number level in femoral metaphysis at 100 ug/kg, sc QD for 4 weeks by histomorphometry (2.99 +/- 0.80 /mm); assay type: functional; conditions: dose 100 µg/kg
# [19] = test system: Mus musculus; assay: Antiosteoporotic activity in C57BL6/J mouse model of OVX-induced bone loss assessed as degree of anisotropy (range 0-1) level in tibial metaphysis at 100 ug/kg, sc QD for 4 weeks by microCT analysis (0.53 +/- 0.07); assay type: functional; conditions: dose 100 µg/kg
# [20] = Toxicity in C57BL6/J mouse model of OVX-induced bone loss assessed as effect on bone formation by measuring mineralizing surface per trabecular bone surface level in femoral metaphysis at 100 ug/kg, sc QD for 4 weeks by histomorphometry (27.90 +/ 8.22 %); assay type: organism-based; conditions: in vivo, 0.1 mg/kg, 672 h, dose 100 µg/kg
# [21] = Toxicity in C57BL6/J mouse model of OVX-induced bone loss assessed as effect on body weight at 100 ug/kg, sc QD for 4 weeks; assay type: organism-based; conditions: in vivo, 0.1 mg/kg, 672 h, dose 100 µg/kg
# [22] = Toxicity in C57BL6/J mouse model of OVX-induced bone loss assessed as effect on bone formation by measuring bone formation rate per trabecular bone surface level in femoral metaphysis at 100 ug/kg, sc QD for 4 weeks by histomorphometry ([…]); assay type: organism-based; conditions: in vivo, 0.1 mg/kg, 672 h, dose 100 µg/kg
# [23] = test system: Mus musculus; assay: Antiosteoporotic activity in C57BL6/J mouse model of OVX-induced bone loss assessed as trabecular pattern factor level in tibial metaphysis at 100 ug/kg, sc QD for 4 weeks by microCT analysis (17.17 +/- 3.41 […]); assay type: functional; conditions: dose 100 µg/kg
# [24] = target: Dedicator of cytokinesis protein 5 (Mus musculus) (UniProt B2RY04); assay: Inhibition of DOCK5 in mouse osteoclasts assessed as induction of podosome belt organization defects at 100 uM incubated for 4 hrs followed by compound wash out by overnight recovery by immunofluorescence based assay; assay type: tissue-based; conditions: Osteoclast
# Summary of the method: (§3)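 Mouse bone-marrow osteoclasts, differentiated with M-CSF and RANKL on coverslips. Compound added to 100 µM final, 0.5% DMSO, for 4 h. Cells fixed directly, or after medium change and overnight recovery, then stained for vinculin and actin (phalloidin) and viewed by widefield microscopy for podosome belt organization.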
# [25] = target: Dedicator of cytokinesis protein 5 (Mus musculus) (UniProt B2RY04); assay: Inhibition of N-terminal GFP tagged mouse DOCK5 expressed in HEK293T cells assessed as reduction in exchange activity at 100 uM incubated for 1 hr by Western blot analysis based Rac-GTP pull-down assay; assay type: cell-based
# Summary of the method: (§4)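 HEK293T cells transiently expressing GFP-tagged DOCK5 DHR2 exchange domain (mouse, or human residues 1212-1642). Treated 1 h with compound in 1% DMSO, then lysed. Rac-GTP pulled down with GST-PakCRIB beads, 45 min at 4 °C, and detected by western blot. Band intensity normalized to lysate protein. Single dose 100 µM; dose-response in 1.5x steps for IC50.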
# [26] = target: T1, Dedicator of cytokinesis protein 5; assay: Inhibition of N-terminal GFP tagged human DOCK5 (1212-1642 residues) expressed in HEK293T cells assessed as reduction in exchange activity incubated for 1 hr by Western blot analysis based Rac-GTP pull-down assay; assay type: cell-based; summary of the method: as §4
# [27] = target: Dedicator of cytokinesis protein 5 (Mus musculus) (UniProt B2RY04); assay: Inhibition of DOCK5 in mouse osteoclasts assessed as induction of podosome belt organization defects at 100 uM incubated for 4 hrs by immunofluorescence based assay; conditions: Osteoclast; summary of the method: as §3
# [28] = test system: Osteoclast; assay: Inhibition of resorption activity of mouse peripheral blood cell-derived osteoclasts at 8 uM incubated for 48 hrs by Kossa-staining based assay; assay type: functional, tissue-based; conditions: in the assay text read “bone marrow-derived” for “peripheral blood cell-derived”; summary of the method: as §2
# Chain of Dedicator of cytokinesis protein 5 (Mus musculus) (B2RY04 whole entry, the tested form may be a part): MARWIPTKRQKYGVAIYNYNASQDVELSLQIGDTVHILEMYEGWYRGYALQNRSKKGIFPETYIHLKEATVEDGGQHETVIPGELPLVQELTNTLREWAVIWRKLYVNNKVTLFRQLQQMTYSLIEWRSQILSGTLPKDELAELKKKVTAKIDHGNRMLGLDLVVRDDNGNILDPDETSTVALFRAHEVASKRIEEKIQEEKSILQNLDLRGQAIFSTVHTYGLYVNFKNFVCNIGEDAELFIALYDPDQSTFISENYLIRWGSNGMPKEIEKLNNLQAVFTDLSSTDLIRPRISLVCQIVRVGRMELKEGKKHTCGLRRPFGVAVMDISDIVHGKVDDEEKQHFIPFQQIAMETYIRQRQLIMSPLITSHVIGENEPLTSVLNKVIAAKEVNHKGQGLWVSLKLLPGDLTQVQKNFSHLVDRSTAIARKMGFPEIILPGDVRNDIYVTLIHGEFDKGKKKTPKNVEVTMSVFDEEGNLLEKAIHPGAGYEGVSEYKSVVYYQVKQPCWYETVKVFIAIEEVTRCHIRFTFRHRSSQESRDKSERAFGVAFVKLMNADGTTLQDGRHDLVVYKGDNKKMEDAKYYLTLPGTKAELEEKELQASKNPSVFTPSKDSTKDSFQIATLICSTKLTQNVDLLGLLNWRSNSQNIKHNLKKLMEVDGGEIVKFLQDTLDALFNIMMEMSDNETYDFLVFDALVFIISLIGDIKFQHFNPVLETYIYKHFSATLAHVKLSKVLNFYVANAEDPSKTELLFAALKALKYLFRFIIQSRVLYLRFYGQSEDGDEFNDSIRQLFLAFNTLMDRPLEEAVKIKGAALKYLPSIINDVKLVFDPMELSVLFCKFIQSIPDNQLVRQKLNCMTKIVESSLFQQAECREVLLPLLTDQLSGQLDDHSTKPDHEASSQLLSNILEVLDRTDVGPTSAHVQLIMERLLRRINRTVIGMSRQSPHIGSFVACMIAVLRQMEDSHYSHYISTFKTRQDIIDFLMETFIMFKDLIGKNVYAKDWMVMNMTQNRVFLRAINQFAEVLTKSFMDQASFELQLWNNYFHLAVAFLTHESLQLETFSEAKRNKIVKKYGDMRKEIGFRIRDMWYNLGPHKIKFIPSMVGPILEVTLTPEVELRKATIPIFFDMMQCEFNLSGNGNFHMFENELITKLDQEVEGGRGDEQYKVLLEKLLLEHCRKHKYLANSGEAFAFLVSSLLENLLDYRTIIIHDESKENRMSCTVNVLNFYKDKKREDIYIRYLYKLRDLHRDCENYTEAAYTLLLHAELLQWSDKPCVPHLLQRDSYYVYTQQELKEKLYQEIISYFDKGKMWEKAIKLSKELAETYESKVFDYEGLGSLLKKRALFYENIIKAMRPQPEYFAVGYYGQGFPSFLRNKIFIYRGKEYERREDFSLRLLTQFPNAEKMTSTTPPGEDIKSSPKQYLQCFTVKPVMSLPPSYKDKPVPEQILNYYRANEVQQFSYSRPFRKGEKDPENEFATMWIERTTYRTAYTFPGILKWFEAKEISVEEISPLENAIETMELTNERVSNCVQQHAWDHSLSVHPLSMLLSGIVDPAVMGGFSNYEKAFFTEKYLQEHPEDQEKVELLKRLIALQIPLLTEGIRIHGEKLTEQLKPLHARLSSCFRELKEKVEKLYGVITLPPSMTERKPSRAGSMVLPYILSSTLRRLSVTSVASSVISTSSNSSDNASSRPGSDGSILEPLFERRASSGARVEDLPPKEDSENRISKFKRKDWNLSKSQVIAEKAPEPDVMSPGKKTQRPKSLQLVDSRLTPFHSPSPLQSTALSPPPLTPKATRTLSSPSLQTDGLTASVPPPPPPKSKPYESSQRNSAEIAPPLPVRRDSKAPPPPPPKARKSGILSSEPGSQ
# T1 sequence (Q9H7D0 whole entry, the tested form may be a part): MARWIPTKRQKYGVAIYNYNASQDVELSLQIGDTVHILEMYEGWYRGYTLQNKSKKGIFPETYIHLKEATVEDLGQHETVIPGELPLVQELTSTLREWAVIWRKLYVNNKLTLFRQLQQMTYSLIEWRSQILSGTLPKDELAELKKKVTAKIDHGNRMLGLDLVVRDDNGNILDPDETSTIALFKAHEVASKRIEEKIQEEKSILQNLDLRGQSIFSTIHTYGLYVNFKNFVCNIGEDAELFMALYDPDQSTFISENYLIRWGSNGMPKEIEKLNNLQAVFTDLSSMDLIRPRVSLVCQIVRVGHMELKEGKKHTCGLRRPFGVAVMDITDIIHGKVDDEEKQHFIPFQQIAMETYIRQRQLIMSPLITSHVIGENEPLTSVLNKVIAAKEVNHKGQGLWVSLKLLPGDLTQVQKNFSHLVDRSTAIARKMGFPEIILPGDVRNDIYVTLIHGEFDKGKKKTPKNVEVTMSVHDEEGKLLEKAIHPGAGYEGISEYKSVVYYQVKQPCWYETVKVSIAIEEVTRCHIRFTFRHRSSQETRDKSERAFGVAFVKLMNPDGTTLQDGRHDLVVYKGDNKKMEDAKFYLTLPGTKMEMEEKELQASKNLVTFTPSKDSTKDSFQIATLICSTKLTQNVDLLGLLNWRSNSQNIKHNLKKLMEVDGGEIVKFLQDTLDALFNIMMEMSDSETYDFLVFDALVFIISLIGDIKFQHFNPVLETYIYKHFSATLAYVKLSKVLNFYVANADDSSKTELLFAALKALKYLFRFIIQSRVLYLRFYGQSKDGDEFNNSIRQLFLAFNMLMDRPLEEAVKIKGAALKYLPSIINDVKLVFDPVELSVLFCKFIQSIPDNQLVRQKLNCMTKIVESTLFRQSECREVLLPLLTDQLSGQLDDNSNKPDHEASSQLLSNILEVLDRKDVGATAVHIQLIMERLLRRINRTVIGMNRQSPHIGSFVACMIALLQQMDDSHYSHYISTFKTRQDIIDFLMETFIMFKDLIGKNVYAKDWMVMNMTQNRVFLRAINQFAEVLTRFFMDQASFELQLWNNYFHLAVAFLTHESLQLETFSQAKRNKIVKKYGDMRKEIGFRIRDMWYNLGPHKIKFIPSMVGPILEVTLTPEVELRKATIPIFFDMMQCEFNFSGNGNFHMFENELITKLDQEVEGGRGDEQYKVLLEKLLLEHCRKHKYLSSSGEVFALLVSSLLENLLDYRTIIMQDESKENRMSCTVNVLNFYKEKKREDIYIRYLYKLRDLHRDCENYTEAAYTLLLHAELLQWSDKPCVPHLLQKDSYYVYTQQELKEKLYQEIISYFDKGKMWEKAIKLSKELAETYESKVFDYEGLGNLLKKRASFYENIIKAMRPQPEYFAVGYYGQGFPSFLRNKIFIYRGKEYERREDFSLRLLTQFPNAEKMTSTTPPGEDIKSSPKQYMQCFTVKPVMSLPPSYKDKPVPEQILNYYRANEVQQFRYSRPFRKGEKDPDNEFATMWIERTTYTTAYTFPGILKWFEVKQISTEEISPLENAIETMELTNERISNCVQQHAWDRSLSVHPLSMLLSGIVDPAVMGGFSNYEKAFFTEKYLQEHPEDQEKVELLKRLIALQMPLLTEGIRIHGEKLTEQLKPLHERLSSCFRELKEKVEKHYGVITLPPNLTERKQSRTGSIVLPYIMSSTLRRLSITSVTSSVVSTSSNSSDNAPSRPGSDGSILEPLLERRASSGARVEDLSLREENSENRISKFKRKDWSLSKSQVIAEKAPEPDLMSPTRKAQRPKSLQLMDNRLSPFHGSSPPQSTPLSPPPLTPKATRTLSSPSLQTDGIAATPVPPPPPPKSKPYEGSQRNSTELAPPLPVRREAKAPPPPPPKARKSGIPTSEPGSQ
smiles,measurement,setting,value
COc1ccc(CN2CC[C@@]3(C2)[C@@H](O)CN(c2ccccc2)S3(=O)=O)cc1F (racemic),inhibition,[1],inactive
same,inhibition,[2],Active
O=C1N(c2cccc(F)c2)CCC12CCN(Cc1cccc(Cl)c1)C2 (stereo unspecified),inhibition,[1],inactive
same,inhibition,[2],Active
same,Activity,[3],Toxic
O=S1(=O)N(c2ccccc2)C[C@H](O)[C@]12CCN(Cc1ccc(Cl)c(Cl)c1)C2 (racemic),inhibition,[1],67%
same,inhibition,[2],Active
same,inhibition,[4],inactive
same,Activity,[5],Toxic
same,inhibition,[6],Active
Cn1cc(CN2CC[C@@]3(C2)[C@@H](O)CN(c2ccccc2)S3(=O)=O)c2ccccc21 (racemic),inhibition,[1],inactive
same,inhibition,[2],Active
NCCCC(O)(P(=O)(O)O)P(=O)(O)O,inhibition,[6],Active
O=S1(=O)N(c2ccccc2)C[C@H](O)[C@]12CCN(Cc1ccc3c(c1)CCC3)C2 (racemic),inhibition,[1],inactive
same,inhibition,[2],Active
O=S1(=O)N(c2ccccc2)C[C@H](O)[C@]12CCN(Cc1cnc3ccccc3c1)C2 (racemic),inhibition,[1],inactive
same,inhibition,[2],Active
COc1ccc(N2CCC3(CCN(Cc4cccc(Cl)c4)C3)C2=O)cc1C (stereo unspecified),inhibition,[1],inactive
same,inhibition,[2],Active
same,Activity,[3],Toxic
O.O=P(O)(O)C(O)(Cn1ccnc1)P(=O)(O)O [ZOLEDRONIC ACID],Activity,[7],0.52%
same,Activity,[8],26.19%
same,Activity,[9],43.96%
same,Activity,[10],44.8 µm
same,Activity,[11],189.5 um
same,Activity,[12],132.16 um
same,Activity,[13],42.55%
same,Activity_index,[14],-1.36
same,Activity,[15],0.54 /millimeter
same,Activity,[16],1.11 micrometer/day
same,Activity,[17],73.18%
same,Activity,[18],5.92 /millimeter
same,Activity_index,[19],0.25
same,Activity,[20],8.51%
same,Activity,[21],Non-Toxic
same,Activity,[22],34.28 um3/um2/yr
same,Activity,[23],-35.6 1/mm
O=S1(=O)N(c2ccccc2)C[C@H](O)[C@]12CCN(Cc1ccccc1Cl)C2 (racemic),inhibition,[1],inactive
same,inhibition,[2],Active
O=S1(=O)N(c2ccccc2)C[C@H](O)[C@]12CCN(Cc1cccc(Cl)c1)C2 (racemic),inhibition,[24],inactive
same,inhibition,[25],Active
same,IC50,[26],24 µM
same,inhibition,[27],Active
same,inhibition,[1],inactive
same,inhibition,[28],Active
same,inhibition,[2],Active
